# Compound activity: PubChem, several laboratories
# This is a sample that favours compounds with a hit; in the whole collection about 3.5% have one here.
# ABCG2 block: inhibitors of human ABCG2 transporter, ABCB1 counter-screen | inhibition, % at 6.6 µM | hit rate 0.1% among 190,000 | Q9UNQ0 | AID 1325 | IgMXP3 cells, JC-1 efflux, flow cytometry;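 active = inhibition above 80%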;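 also: 0% = DMSO and 100% = nicardipine control wells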
# Target sequence (Q9UNQ0 whole entry, looked up): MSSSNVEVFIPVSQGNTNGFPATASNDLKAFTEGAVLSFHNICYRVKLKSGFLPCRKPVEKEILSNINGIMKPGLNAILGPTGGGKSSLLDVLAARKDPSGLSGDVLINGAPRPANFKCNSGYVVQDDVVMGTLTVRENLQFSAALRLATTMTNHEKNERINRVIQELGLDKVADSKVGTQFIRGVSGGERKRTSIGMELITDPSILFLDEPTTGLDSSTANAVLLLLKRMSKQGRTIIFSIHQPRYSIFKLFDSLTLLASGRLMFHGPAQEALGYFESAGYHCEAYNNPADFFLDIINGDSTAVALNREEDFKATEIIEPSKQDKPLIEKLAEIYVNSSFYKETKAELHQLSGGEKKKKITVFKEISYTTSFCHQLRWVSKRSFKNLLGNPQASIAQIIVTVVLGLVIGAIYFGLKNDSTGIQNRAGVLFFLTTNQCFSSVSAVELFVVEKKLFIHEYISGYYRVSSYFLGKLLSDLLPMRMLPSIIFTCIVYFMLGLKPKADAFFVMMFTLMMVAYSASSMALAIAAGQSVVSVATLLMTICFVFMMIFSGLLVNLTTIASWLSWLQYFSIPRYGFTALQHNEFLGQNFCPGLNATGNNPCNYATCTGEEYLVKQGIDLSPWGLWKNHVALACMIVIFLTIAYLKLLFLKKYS
#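 Assay system – ABCG2 IgMXP3 and barcoded ABCB1 CCRF-Adr cell mix · Input – 3 million cells/mL in well · Reagent – JC-1 fluorescent substrate · Compound – single test compound dose, 6.6 µM final · Timing – 10 min exposure at 25 °C with rotation, no wash · Detection – flow cytometry of retained JC-1 fluorescence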
# WT yeast gro inh: growth inhibition of WT yeast, mitochondrial fusion screen; mitochondrial fusion phenotypic screen, WT strain; inhibition, % at 10 µM; hit rate 2.1% among 190,000; AID 1362; in the data active = inhibition above about 58%; tested in S. cerevisiae
# MEKK2 mut-MEK5: signal of MEK5 binding to mutant human MEKK2 PB1 domain; bead flow cytometry, Alexa488-MEK5 binding to MEKK2 mutant; percent response, % at 10 µM; hit rate 0.35% among 290,000; AID 1530; in the data active = percent response above about 24%, passing the limit was not always enough
# MEKK2 WT-MEK5: raises or lowers MEK5 binding to wildtype human MEKK2 PB1 domain | hit rate 1.1% among 290,000 | bead flow cytometry, Alexa488-MEK5 binding to MEKK2 WT; actives lie on both sides | binding response (% of control), % at 10 µM | Q9Y2U5 | AID 1531; in the data active = binding response below about 67% or above about 130%
# ABCB1 block: blocks JC-1 efflux by human ABCB1 transporter; hit rate 0.067% among 190,000; CCRF-Adr cells, flow cytometry; inhibition, % at 6.6 µM; P08183; in the data active = inhibition above about 40%;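 also: 0% = vehicle and 100% = reference inhibitor; higher value means more JC-1 retained so stronger ABCB1 efflux block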
# MEKK3 PB1 HTS: modulators (inhibitors or enhancers) of MEK5 binding to human MEKK3 PB1 domain; Q99759; bead-based flow cytometry, Alexa488-MEK5 binding to MEKK3; actives lie on both sides; 0 = blocked by unlabeled MEK5, 100 = vehicle; binding response (% of control), % at 10 µM; hit rate 1.4% among 290,000; AID 1529;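 active = binding response more than 3 SD above or below the average of its plate-row segment, actives on both sides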;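 also: Alexa488 bead fluorescence after subtracting the streptavidin-only scavenger bead signal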
# MEKK2wt confirm: raises or lowers MEK5 binding to wildtype human MEKK2, retest | bead flow cytometry, Alexa488-MEK5 binding to MEKK2 WT; actives lie on both sides | hit rate 2.4% among 5,900 | shares compounds with MEKK3 PB1 HTS | AID 1892 | binding response (% of control), % at 10 µM; in the data active = binding response below about 16% or above about 210%; inactive = in between
# MEKK2mut confirm: signal of MEK5 binding to mutant human MEKK2, retest; shares compounds with MEKK3 PB1 HTS; bead flow cytometry, Alexa488-MEK5 binding to MEKK2 mutant; percent response, % at 10 µM; hit rate 2% among 5,900; AID 1893; in the data active = percent response mostly above about 71%, no sharp cut-off; inactive = mostly below about 38%;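 also: higher means compound restores mutant binding toward wildtype level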
# MEKK3 confirm: confirmation of inhibitors of MEK5 binding to human MEKK3 | shares compounds with MEKK3 PB1 HTS | bead flow cytometry, Alexa488-MEK5 binding to MEKK3; hits give low values | binding response (% of control), % at 10 µM | hit rate 1.8% among 5,900;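 active = binding response below 72% of control, or above a set upper limit, though filed actives all read lower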;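 also: 100% = DMSO only wells and 0% = binding blocked by excess unlabeled MEK5; lower values mean stronger disruption of MEK5 binding to MEKK3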
# Active calls of the source: *; nt = no result shown; ! = not confirmed by another sample; [ ] = dose if it differs, or a comment.
SMILES,ABCG2 block,WT yeast gro inh,MEKK2 mut-MEK5,MEKK2 WT-MEK5,ABCB1 block,MEKK3 PB1 HTS,MEKK2wt confirm,MEKK2mut confirm,MEKK3 confirm
CCc1ccc(C2=NNC(=Nc3cccc(S(=O)(=O)N(C)C)c3)SC2)cc1,-2.9,34.8,0.0,104.0,-0.5,128.0*,101.0,-2.0,103.0
COc1cccc2sc(N(CCCN(C)C)C(=O)c3ccc(S(=O)(=O)N4CCCc5ccccc54)cc3)nc12,nt,nt,38.0*,187.0*,nt,110.0,172.0,39.0,107.0
Cc1ccc(S(=O)(=O)N(Cc2ccc(F)cc2)Cc2ccco2)cc1,2.4,-8.2,12.0,107.0,0.5,108.0,nt,nt,nt
COc1cc(C(=O)Nc2ccc3c(c2)Cc2ccccc2-3)cc(OC)c1OC,0.9,-2.5,-2.0,105.0,-0.2,135.0*,105.0,1.0,100.0
Nc1ccc2nc(SCC(=O)Nc3ccc(N4CCOCC4)c(Cl)c3)sc2c1,-4.6,11.0,1.0,106.0,-1.0,135.0*,98.0,-4.0,101.0
O=C(CCSCCC(=O)Nc1c(F)c(F)c(F)c(F)c1F)Nc1c(F)c(F)c(F)c(F)c1F,2.5,-6.5,-1.0,88.0,0.6,83.0,nt,nt,nt
O=C(NNS(=O)(=O)c1ccc2ccccc2c1)c1cccs1,-4.2,6.0,0.0,103.0,-1.1,144.0*,99.0,-1.0,101.0
CCN(c1ccccc1)S(=O)(=O)c1ccc(C(=O)N(CCCN(C)C)c2nc3c(C)cccc3s2)cc1,nt,nt,20.0,154.0*,nt,103.0,166.0,31.0,110.0
Cc1cc2nc(SCCOC(=O)Nc3cccc(Cl)c3)nc(C)c2cc1C,16.6,10.5,1.0,111.0,1.1,153.0*,98.0,-3.0,102.0
CCCCc1nnc(NC(=O)C2CC(=O)N(c3ccc4c(c3)OCCO4)C2)s1 (stereo not drawn),21.6,-6.8,19.0,115.0,-0.4,97.0,nt,nt,nt
COCCCNCCOCCSc1ccc(Cl)cc1,1.4,-1.8,-2.0,93.0,0.7,91.0,nt,nt,nt
COc1cccc(-c2ccc(NC(=O)C3CCCN(Cc4cnn(C(C)C)c4)C3)cc2)c1 (stereo not drawn),nt,nt,16.0,147.0*,nt,107.0,141.0,28.0,108.0
Cc1ccc(CNC(=O)C2CCC(=O)N(CC3CCCCC3)C2)o1 (stereo not drawn),nt,nt,-1.0,100.0,nt,102.0,nt,nt,nt
COc1cccc(CNn2c(-c3cccc(C)c3)nc3ccccc3c2=O)c1,5.3,47.8,4.0,102.0,0.9,107.0,nt,nt,nt
O=C(CSc1ccccc1)NCCSCc1ccccc1,-1.7,-5.1,2.0,111.0,0.5,140.0*,102.0,2.0,101.0
CC(=O)c1ccc(N2CCN(C(=S)NCc3ccco3)CC2)cc1,0.0,-3.2,-16.0,53.0,0.1,46.0*[inhibitor],93.0,-27.0,92.0
C#CCOCCOCCOCCNc1nc(N2CCN(C(=O)[C@H](CCCCN)n3cc(C(N)CC(C)C)nn3)CC2)nc(N2CCN(C(=O)[C@H](CCC(=O)O)n3cc(C(N)[C@H](C)CC)nn3)CC2)n1 (stereo partly drawn),1.1,-4.2,10.0,107.0,-0.2,104.0,nt,nt,nt
Fc1cc(F)c2nc(N3CCCC3)sc2c1,4.6,17.1,-8.0,89.0,0.1,102.0,nt,nt,nt
O=c1n(-c2ccccc2)c(=O)n(Cc2ccccn2)n1Cc1ccccn1,0.2,12.2,-4.0,98.0,0.2,99.0,nt,nt,nt
COc1ccc(NC(=O)c2cc(C)nc3ccccc23)c(OC)c1,16.4,-0.5,-2.0,93.0,0.2,100.0,nt,nt,nt
O=C(CCNC(=O)C1CCN(S(=O)(=O)c2ccc(F)cc2)CC1)NCc1ccc(Cl)cc1,nt,nt,0.0,105.0,nt,102.0,nt,nt,nt
COc1ccc(/C=N/N=C2\SCC(=O)N2c2c(C)n(C)n(-c3ccccc3)c2=O)cc1OC,-3.2,13.3,4.0,108.0,-0.7,146.0*,102.0,2.0,104.0
CCCS(=O)(=O)c1c(S(=O)(=O)CCC)c2ccccn2c1C(=O)OC,1.5,0.8,1.0,96.0,0.4,100.0,nt,nt,nt
COc1ccc(CCNC(=O)c2ccc(NS(=O)(=O)c3c(C)noc3C)cc2)cc1OC,7.8,-1.2,6.0,108.0,0.7,104.0,nt,nt,nt
CCCOc1ccc(/C(O)=C2\C(=O)C(=O)N(c3ccccn3)C2c2ccccc2F)cc1C (stereo not drawn),nt,nt,1.0,100.0,nt,102.0,nt,nt,nt
SMILES,ABCG2 block,WT yeast gro inh,MEKK2 mut-MEK5,MEKK2 WT-MEK5,ABCB1 block,MEKK3 PB1 HTS,MEKK2wt confirm,MEKK2mut confirm,MEKK3 confirm
Cc1ccc(SCC(=O)NCCSCc2ccccc2)cc1,0.6,9.2,-1.0,101.0,-0.2,112.0,nt,nt,nt
NC(=O)CSc1nnc(-c2cc3ccccc3o2)n1Cc1ccccc1,4.1,-0.6,9.0,119.0,0.9,124.0*,98.0,3.0,104.0
CC1CN(C(=O)c2ccc(NS(=O)(=O)c3ccc(C(C)(C)C)cc3)cc2)CC(C)O1 (stereo not drawn),nt,nt,2.0,100.0,nt,98.0,nt,nt,nt
Cn1nc(-c2ccc(Cl)cc2)c2cc(C(=O)NCCCN3CCOCC3)sc21,2.9,3.9,13.0,154.0*,-0.4,112.0,140.0,19.0,104.0
O=C(O)COCC(=O)N1CCCN(c2nccc(C(F)(F)F)n2)CC1,nt,nt,3.0,105.0,nt,103.0,nt,nt,nt
c1ccc(CNc2nc(N3CCN(Cc4ccccc4)CC3)nc3ccccc23)cc1,nt,nt,16.0,161.0*,nt,112.0,185.0,45.0,103.0
CC1(C)CC(=O)C(C=Nc2ccncc2)=C(O)C1,nt,nt,-23.0,-7.0*[inhibitor],nt,0.0*[inhibitor],98.0,-6.0,96.0
O=C(Nn1c(O)c(C=C2N=c3ccccc3=N2)sc1=S)c1cccc(Cl)c1,0.8,-9.6,-4.0,49.0*[inhibitor],0.4,79.0,63.0,-21.0,95.0
COc1ccc(Nc2nc3ccccc3nc2C)cc1,-2.6,-5.0,-16.0,3.0*[inhibitor],-3.4,2.0*[inhibitor],96.0,-3.0,97.0
C/C(=N\NC(=O)c1ccc(N/N=C(\C)c2ccc(O)cc2)cc1)c1ccc(O)cc1,nt,nt,-15.0,66.0,nt,64.0,nt,nt,nt
c1ccc(CN2CCC(Nc3nc(-c4ccccc4)nc4ccccc34)CC2)cc1,0.5,-28.4,21.0,144.0*,1.6,104.0,162.0,32.0,106.0
CCc1cc(C(=O)OC)c(NC(=O)CN2CCN(C(=O)c3ccco3)CC2)s1,nt,nt,-4.0,96.0,nt,99.0,nt,nt,nt
CC(NC(=S)NCCc1ccccc1)C(c1cccs1)N1CCN(Cc2ccccc2)CC1 (stereo not drawn),7.8,21.0,14.0,138.0*,12.6,81.0,148.0,35.0,113.0
